Shown are actives, neighbours in structure and some others; about 1.6% of the full set was active somewhere.
ABCB1 block: ABCB1 efflux pump inhibitors, primary screen, cell-based, multiplex, flow cytometry, ABCG2 counter-screen; ATP-dependent translocase ABCB1 (Homo sapiens), P08183; CCRF-Adr cells, JC-1 efflux; inhibition, % at 6.6 µM; 190,000 compounds, 0.067% hits; AID 1326, 2008; in the data active = inhibition above about 40%;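 note: higher value means more JC-1 retained so stronger ABCB1 efflux block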
Diaphorase act: compounds boosting diaphorase resazurin reduction – biochemical, uHTS, resorufin fluorescence, counter-screen for diaphorase-coupled primary assays, primary screen; AID 1229, 2008; Diaphorase/resazurin coupled assay, 16 min; stronger effect = higher value; 1 = vehicle wells, 0 = NADH-free wells; activation factor at 20 µM; 190,000 compounds, 0.005% hits;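 active = diaphorase activity raised at least twofold by the compound at 20 µM; inactive = activation factor below 2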
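Material: purified diaphorase enzyme from Clostridium kluyveri; Also added: 0.114 mM NADH and 0.1 mM resazurin, final amounts; Doses: single compound dose of 20 µM, 1% DMSO final; Times: 16 min enzyme reaction, ambient temperature; Detection: resorufin fluorescence, excitation 544 nm, emission 590 nm; Measure: increased resorufin signal from activators or reducing compounds.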
ABCG2 block: ABCG2 efflux pump inhibitors, primary screen, multiplex with ABCB1, IgMXP3 cells, flow cytometry. inhibition, % at 6.6 µM. Broad substrate specificity ATP-binding cassette transporter ABCG2 (Homo sapiens), Q9UNQ0. JC-1 efflux. 190,000 compounds, 0.1% hits;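 active = inhibition above 80%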
Target sequence (Q9UNQ0 whole entry, looked up): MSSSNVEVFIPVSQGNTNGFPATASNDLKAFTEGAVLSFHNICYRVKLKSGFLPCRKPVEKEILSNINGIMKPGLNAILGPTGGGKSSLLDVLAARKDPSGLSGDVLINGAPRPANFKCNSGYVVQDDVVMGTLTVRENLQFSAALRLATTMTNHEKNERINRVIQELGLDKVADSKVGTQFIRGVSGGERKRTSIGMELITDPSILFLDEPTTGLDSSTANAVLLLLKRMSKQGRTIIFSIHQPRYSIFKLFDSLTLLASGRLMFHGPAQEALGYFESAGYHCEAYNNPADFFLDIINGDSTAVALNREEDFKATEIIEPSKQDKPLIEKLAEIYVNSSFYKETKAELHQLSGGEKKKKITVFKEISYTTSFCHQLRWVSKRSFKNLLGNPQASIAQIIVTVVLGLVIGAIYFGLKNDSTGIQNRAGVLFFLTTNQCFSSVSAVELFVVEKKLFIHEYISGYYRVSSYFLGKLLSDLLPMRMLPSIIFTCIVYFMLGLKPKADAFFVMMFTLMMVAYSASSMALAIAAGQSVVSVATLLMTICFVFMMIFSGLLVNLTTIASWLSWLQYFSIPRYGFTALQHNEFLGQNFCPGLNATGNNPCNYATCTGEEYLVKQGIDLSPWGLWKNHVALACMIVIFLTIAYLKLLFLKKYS
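test system = two drug-resistant human cell lines, ABCG2 and ABCB1 | amount = 3 million cells/mL final, two lines in 1:1 ratio | reagent = JC-1 transporter substrate | doses = one concentration, 6.6 µM final | incubation = 10 min at 25 °C | signal = flow cytometric JC-1 green MFI at 530 nm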
Efa HMGR inh: inhibitors of E. faecalis class II HMGR, primary screen, biochemical, Enterococcus faecalis; purified E. faecalis HMGR, NADPH absorbance 340 nm kinetic; inhibition, % at 10 µM; 190,000 compounds, 0.41% hits;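 active = inhibition above a set limit, the median over all tested compounds plus 3 SD, cut at about 9.5% in these data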;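 note: enzyme runs in reverse so mevalonate oxidation gives rising NADPH absorbance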
Diaphorase inh: diaphorase inhibitors and chemical oxidizers, primary screen, counter-screen for diaphorase-coupled primary assays, biochemical, uHTS, resorufin fluorescence | diaphorase resazurin-to-resorufin fluorescence, NADH, 16 min; bacterial (C. kluyveri) enzyme, not human | inhibition, % at 20 µM | 190,000 compounds, 0.69% hits | AID 1217, 2008;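 active = primary screen inhibition at 20 µM above a set limit, cut at about 50% in these data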
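System: Diaphorase enzyme from Clostridium kluyveri | Amount: Enzyme working solution with 0.14 U/mL diaphorase | Benchmarks: No-NADH positive control and DMSO neutral control | Signal: Fluorescence of resorufin formed from resazurin, Ex 544/Em 590 nm | Schedule: 16-min room-temperature incubation before reading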
NCF1 inh: p47phox/p22phox peptide binding inhibitors, primary screen, biochemical, uHTS, NADPH oxidase regulatory subunit; Neutrophil cytosol factor 1 (Homo sapiens), P14598; fluorescence polarization, 2 h; inhibition, % at 24.7 µM; 220,000 compounds, 0.53% hits; AID 1274, 2008;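 active = inhibition above about 30%, limit read from the data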
Of the large screens only hits and unclear results are named; the others gave an inactive call.

O=C1Nc2ccccc2/C1=N\N=C\c1ccc(O)c(O)c1	none (no result: ABCB1 block, Diaphorase act, ABCG2 block, Efa HMGR inh, Diaphorase inh)
CCOC(=O)c1c(C)n(C)c2cc(OCCN(CC)CC)ccc12	none
CCC(C)(C)c1ccc(OCCCC[n+]2cccc(C)c2C)c(C(C)(C)CC)c1	NCF1 inh 49.2 (no result: ABCB1 block, Diaphorase act, ABCG2 block, Efa HMGR inh, Diaphorase inh)
COc1cc(NC(=O)c2ccccc2-c2ccccc2)cc(OC)c1OC	none
COC(=O)CNC(=O)c1cc(OC)cc(OC)c1	Efa HMGR inh 17.6
CSc1nc(-c2ccco2)nn1S(=O)(=O)c1ccc(C)cc1	Diaphorase inh 58
COCCN1Cc2cccc(C(=O)Nc3cc(C)cc(C)c3)c2C1=O	ABCG2 block 82
CCOC(=O)N1CCN(CC(=O)c2ccc3c(c2)CCN3C(C)=O)CC1	NCF1 inh 49
Cc1cccc(N2CCc3c2nc2ccc(Br)cc2c3N)c1	Diaphorase inh 78
COc1ccccc1NC(=S)Nc1cccc2cnccc12	Diaphorase inh 65
O=C(Cc1ccccc1)NC(Nc1cccc2ccccc12)C(Cl)(Cl)Cl (stereo unspecified)	Diaphorase inh 69
COCCNC(=O)Nc1ccc2c(c1)N(C)C(=O)c1ccccc1S2	none
CN(C)/C=C(\C=O)c1onc(-c2ccccc2Cl)c1C#N	none
CCCC1(C(=O)OCC)NC(c2ccc(N(C)C)cc2)C2C(=O)N(c3ccc(F)cc3)C(=O)C21 (stereo unspecified)	none
CSc1ccc(C2CC(=O)Nc3nc(SC)[nH]c(=O)c32)cc1 (stereo unspecified)	Efa HMGR inh 22
CCCCOC(=O)c1ccc(NC(=O)Nc2ccc(OC)c(OC)c2)cc1	none
CCOC(=O)N(NC(=O)C(O)(c1ccccc1)c1ccccc1)c1ccccc1	none
CCc1ccc(S(=O)(=O)/N=C2/C=C(Sc3ncn[nH]3)C(=O)c3ccccc32)cc1	NCF1 inh 55.2
O=C(COC(=O)CN1C(=O)c2ccccc2C1=O)Nc1ccc(S(=O)(=O)N2CCCC2)cc1	Efa HMGR inh 12
O=[N+]([O-])c1ccc(N/N=C/c2ccc(O)c(O)c2O)c(S(=O)(=O)N2CCOCC2)c1	Efa HMGR inh 21.8, Diaphorase inh 88.0
CCn1c(CNc2ccc(F)cc2)nnc1SCC(=O)N1CCCc2ccccc21	none
O=C(c1cc(COc2ccc(F)cc2Cl)on1)N1CCC(c2ccncc2)CC1	Diaphorase inh 68
O=C(NCCCN1CCOCC1)Nc1ccc(Cc2ccc(NC(=O)NCCCN3CCOCC3)cc2)cc1	none
O=C(Nc1ccc(N2CCOCC2)cc1)Nc1ccc2nc(-c3ccco3)c(-c3ccco3)nc2c1	none
CCCC1/C(=N/O)CC(c2ccccc2)NC1c1ccccc1 (stereo unspecified)	none
CSc1nnc(-c2ccco2)c(-c2ccco2)n1	Diaphorase inh 60.9
O=C(/C(=N/N=C/c1ccc(O)c(O)c1)c1ccccc1)c1ccccc1	Diaphorase inh 51.3
Cc1cc(C)c(S(=O)(=O)c2ccccc2C)c(OCCO)n1	none
COC(=O)C1=C(C)NC(C)=C(C(=O)OC)C1c1ccc(-c2cc(Cl)ccc2Cl)o1	none
Cc1ccc(-c2[nH]c(=S)[nH]c(=O)c2C#N)cc1	Diaphorase inh 78
COC(=O)CCc1c(C)c(C(=O)c2ccc(F)cc2)c2ccccn12	none
O=C(CSc1nnc(-c2cccnc2)n1Cc1ccco1)c1ccc2ccccc2c1	none
CCN1C(=O)/C(=C\C=C\c2ccccc2[N+](=O)[O-])SC1=S	Efa HMGR inh 17.7
O=C(/C=C/c1ccccc1)NNC(=O)C1CC1	none
COc1ccc(Cl)cc1N1CC(C(=O)Nc2nccs2)CC1=O (stereo unspecified)	none

Screening data: PubChem BioAssay, several laboratories
